In experiment [1] the target is T1, Diacylglycerol lipase-alpha (Homo sapiens, UniProt Q9Y4D2).
T1 sequence (Q9Y4D2 whole entry): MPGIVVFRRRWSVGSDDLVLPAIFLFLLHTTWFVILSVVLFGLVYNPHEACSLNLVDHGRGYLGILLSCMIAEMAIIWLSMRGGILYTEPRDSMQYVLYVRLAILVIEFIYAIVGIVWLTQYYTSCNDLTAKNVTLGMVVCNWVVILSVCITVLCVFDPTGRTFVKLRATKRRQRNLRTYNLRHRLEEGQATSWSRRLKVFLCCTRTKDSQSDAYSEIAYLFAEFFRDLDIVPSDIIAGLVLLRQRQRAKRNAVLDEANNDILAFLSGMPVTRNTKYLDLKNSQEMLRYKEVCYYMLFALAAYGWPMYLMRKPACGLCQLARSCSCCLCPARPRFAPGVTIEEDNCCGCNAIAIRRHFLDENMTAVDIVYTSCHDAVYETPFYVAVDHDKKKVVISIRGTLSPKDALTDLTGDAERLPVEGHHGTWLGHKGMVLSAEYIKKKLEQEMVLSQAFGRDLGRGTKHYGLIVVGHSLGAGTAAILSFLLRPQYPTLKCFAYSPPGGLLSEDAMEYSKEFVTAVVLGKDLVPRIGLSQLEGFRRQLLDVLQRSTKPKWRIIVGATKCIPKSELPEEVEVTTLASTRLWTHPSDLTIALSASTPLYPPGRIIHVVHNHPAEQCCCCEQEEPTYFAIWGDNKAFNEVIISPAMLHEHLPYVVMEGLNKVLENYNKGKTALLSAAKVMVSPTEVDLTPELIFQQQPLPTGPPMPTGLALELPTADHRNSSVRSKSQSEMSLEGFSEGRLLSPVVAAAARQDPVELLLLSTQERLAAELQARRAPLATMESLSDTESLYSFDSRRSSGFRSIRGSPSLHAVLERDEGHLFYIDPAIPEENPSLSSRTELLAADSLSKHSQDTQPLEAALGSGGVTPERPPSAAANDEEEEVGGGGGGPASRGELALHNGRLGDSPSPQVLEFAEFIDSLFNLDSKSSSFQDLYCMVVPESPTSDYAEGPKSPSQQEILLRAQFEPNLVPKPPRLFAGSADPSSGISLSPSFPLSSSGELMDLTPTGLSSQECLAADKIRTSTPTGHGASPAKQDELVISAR
Briefly: Inhibition of human recombinant DAGLalpha mediated sn-1-[14C]oleoyl-2-arachidonoyl-glycerol hydrolysis to 2-AG overexpressed in COS cells after 20 mins. The experiment is classed as cell-based. The method, boiled down: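 COS cells overexpressing DAGLα were harvested in Tris-HCl pH 7, Dounce-homogenized and spun at 800 g then 10 000 g at 4 °C. The 10 000 g membrane fraction was incubated with sn-1-[14C]oleoyl-2-arachidonoyl-glycerol in 50 mM Tris-HCl with 1 mM CaCl2, pH 7.0, for 20 min at 37 °C. Lipids were extracted with CHCl3/MeOH 2:1 and separated by silica TLC (CHCl3/MeOH/NH4OH 85/15/1). [14C]Oleic acid bands were β-counted.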

Experiment [2] is described as follows: Inhibition of MAGL mediated [14C]2-arachidonoyl glycerol hydrolysis in african green monkey COS cells. The experiment is classed as cell-based. The settings on record: Chlorocebus aethiops. The method, boiled down:
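The 10,000 g cytosolic fraction of COS cells overexpressing DAGLα was used as the MAGL source. It was incubated with radiolabelled synthetic 2-arachidonoylglycerol (1.0 mCi/mmol) in 50 mM Tris-HCl, pH 7.0, at 37 °C for 20 min. Lipids were then extracted with 2 volumes of chloroform/methanol 2:1 and lyophilized.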

Experiment [3] relates to RBL-2H3. Briefly: Inhibition of [14C]anandamide uptake in rat RBL-2H3 cells preincubated 10 mins before addition of [14C]anandamide. The format is functional, cell-based. Further details: inhibition (INH): concentration or dose not given beside the values. Conditions: for IC50: Rattus norvegicus, RBL-2H3. The method, boiled down:
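Intact RBL-2H3 cells were pre-exposed to inhibitor at varying concentrations for 10 min, then given [14C]anandamide (10,000 cpm) for 90 s at 37 °C. Uptake was taken as the residual label in the medium after CHCl3/CH3OH 2:1 extraction, read by scintillation counting of the organic phase. Non-specific binding was defined with excess unlabelled anandamide. IC50 was calculated from the inhibition data.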

Experiment [4] concerns the target T2, Fatty-acid amide hydrolase 1 (Rattus norvegicus, UniProt P97612).
T2 sequence (P97612 whole entry): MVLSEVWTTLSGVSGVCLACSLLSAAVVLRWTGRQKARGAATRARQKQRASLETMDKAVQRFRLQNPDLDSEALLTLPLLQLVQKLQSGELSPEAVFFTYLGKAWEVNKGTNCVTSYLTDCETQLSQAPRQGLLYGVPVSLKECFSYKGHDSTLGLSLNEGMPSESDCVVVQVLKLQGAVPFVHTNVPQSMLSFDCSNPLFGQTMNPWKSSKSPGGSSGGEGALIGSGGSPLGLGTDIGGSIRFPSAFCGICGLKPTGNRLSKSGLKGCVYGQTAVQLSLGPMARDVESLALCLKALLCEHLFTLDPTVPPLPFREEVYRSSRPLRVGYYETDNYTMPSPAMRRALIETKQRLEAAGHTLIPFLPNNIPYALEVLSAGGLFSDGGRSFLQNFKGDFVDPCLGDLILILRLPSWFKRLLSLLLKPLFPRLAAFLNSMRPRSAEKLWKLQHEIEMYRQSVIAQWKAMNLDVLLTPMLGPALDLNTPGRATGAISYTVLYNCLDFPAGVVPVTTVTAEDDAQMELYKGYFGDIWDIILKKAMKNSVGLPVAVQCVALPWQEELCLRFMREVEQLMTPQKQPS
Briefly: Inhibition of FAAH mediated [14C]anandamide hydrolysis in rat brain after 30 mins. The experiment is classed as tissue-based. The method in brief:
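Rat brain membranes incubated with test compounds and [14C]anandamide in 50 mM Tris-HCl, pH 9, for 30 min at 37 °C. After extraction with 2 volumes CHCl3/MeOH 2:1, [14C]ethanolamine in the aqueous phase was scintillation-counted. IC50 was taken as the concentration giving 50% inhibition of hydrolysis.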

Experiment [5] relates to RBL-2H3. Briefly: Inhibition of [14C]anandamide uptake in rat RBL-2H3 cells at 0.1 uM preincubated 10 mins before addition of [14C]anandamide. The experiment is classed as functional. The method, boiled down:
(§1)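 RBL-2H3 cells were given inhibitor at 0.1 or 1 µM for 10 min, then [14C]anandamide (10,000 cpm) for 90 s at 37 °C. Uptake was read as residual medium label in the organic extract, and [14C]ethanolamine was counted in the aqueous phase in the same experiment. Results are % inhibition of uptake, N=4.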

The target in experiment [6] is T3, Fatty-acid amide hydrolase 1 (Rattus norvegicus) (UniProt P97612).
T3 sequence (whole entry): T2 sequence (P97612 whole entry)
Briefly: Inhibition of FAAH mediated [14C]anandamide hydrolysis in rat RBL-2H3 cells at 0.1 uM after 30 mins.

Experiment [7] has as its system RBL-2H3. Briefly: Inhibition of [14C]anandamide uptake in rat RBL-2H3 cells at 1 uM preincubated 10 mins before addition of [14C]anandamide. The experiment is classed as functional. The method, boiled down:
as §1

In experiment [8] the target is T3, Fatty-acid amide hydrolase 1 (Rattus norvegicus). Briefly: Inhibition of FAAH mediated [14C]anandamide hydrolysis in rat RBL-2H3 cells at 1 uM after 30 mins.
Experiment [9] has as its system Monocyte. Briefly: Inhibition of anandamide uptake in human monocytes. The format is functional, cell-based.

SMILES strings stand for the structures.

Data on 16 compounds can be found in ChEMBL document CHEMBL1157211, “Carbamoyl tetrazoles as inhibitors of endocannabinoid inactivation: a critical revisitation” (Eur J Med Chem, 2008).

Usually IC50 stands for the midpoint of a concentration-inhibition curve. On to `CN(C)C(=O)n1nnnc1CNC(=O)c1ccc(N=[N+]=[N-])c(I)c1`, for which the IC50 was 130 nM in experiment [1], 350 nM in experiment [2], more than 1000 nM in experiment [3] and 23 nM in experiment [4]. In addition, the “inhibition (INH)” value in experiment [3] was determined as 32.4%.

Turning to `CN(C)C(=O)n1nnnc1CNC(=O)c1cccc(-c2ccccc2)c1`, the half-inhibitory concentration (IC50) came to 340 nM in experiment [1], 850 nM in experiment [2], 90 nM in experiment [3] and 32 nM in experiment [4].

Take `CN(C)C(=O)n1nnc(CNC(=O)CCCCCCCc2ccccc2)n1`: the IC50 in experiment [1] is 10000 nM; in experiment [2], 10000 nM; in experiment [3], more than 10000 nM; in experiment [4] it was 3.2 nM. For the same compound, the “inhibition (INH)” value in experiment [3] is 18.8%.

As to `CN(C)C(=O)n1nnnc1CNC(=O)CCCCCCCc1ccccc1`, the IC50 is 570 nM in experiment [1], 40 nM in experiment [2], more than 10000 nM in experiment [3] and 10 nM in [4]. The “inhibition (INH)” value in [3] is listed as 37.5%.

As to `CN(C)C(=O)n1nnc(Cc2ccc(-c3ccccc3)cc2)n1`, the IC50 was 510 nM in experiment [1], 20 nM in experiment [2], 998 nM in [3] and 33 nM in experiment [4].

For `CN(C)C(=O)n1nnnc1CCc1ccccc1`, the half-maximal inhibitory concentration (IC50) in [1] is 10000 nM; in experiment [2] it was 10000 nM; in [3], more than 10000 nM; in [4], 5.4 nM. Moreover, in experiment [3], the “inhibition (INH)” value came out at 15.8%.

For the compound `CN(C)C(=O)n1nnc(CCCc2ccccc2)n1`, the concentration for half-maximal inhibition (IC50) in experiment [1] was 500 nM; in experiment [2] it was 110 nM; in experiment [3], more than 10000 nM; in experiment [4], 3.2 nM. The “inhibition (INH)” value in [3] came out at 16%.

As to `CN(C)C(=O)n1nnc(CNC(=O)c2cccc(-c3ccccc3)c2)n1`, the IC50 in experiment [1] is more than 10000 nM; in experiment [2], 10000 nM; in experiment [3], more than 10000 nM; in [4], 23 nM. Also, the “inhibition (INH)” value in [3] is 23%.

For the compound `CN(C)C(=O)n1nnnc1CNC(=O)CCCCCCc1ccccc1`, the IC50 came to 200 nM in [1], 20 nM in experiment [2], 851 nM in experiment [3] and 3.7 nM in experiment [4].

`CN(C)C(=O)n1nnc(CNC(=O)c2ccc(N=[N+]=[N-])c(I)c2)n1`: the half-maximal inhibitory concentration (IC50) in experiment [1] is 4400 nM; in [2], more than 10000 nM; in experiment [3], more than 1000 nM; in experiment [4], 25 nM. For the same compound, the “inhibition (INH)” value in [3] amounted to 9%.

With `CN(C)C(=O)n1nnc(CNC(=O)CCCCCCc2ccccc2)n1`, the IC50 is 10000 nM in experiment [1], more than 10000 nM in experiment [2], more than 10000 nM in experiment [3] and 2.1 nM in [4]. Also, the “inhibition (INH)” value in experiment [3] was 30%.

One may read the inhibition as the relative decrease from the control value, in per cent. Consider `CN(C)C(=O)n1nnnc1Cc1ccc(-c2ccccc2)cc1`, for which the inhibition at 0.1 µM in [5] worked out at 66.5%. The IC50 in experiment [1] is more than 10000 nM; in experiment [2] it was 8100 nM; in experiment [3], 15 nM; in [4], 2.1 nM. Also, the results for the inhibition in experiment [6] and in [8] were 41.1% and 36.7%, respectively. This compound came in with an inhibition at 1 µM in experiment [7] of 74.2%.

With `CN(C)C(=O)n1nnc(CNC(=O)c2ccc(-c3ccccc3)cc2)n1`, the half-maximal inhibitory concentration (IC50) in [1] is more than 10000 nM; in experiment [2], more than 10000 nM; in experiment [3], 985 nM; in experiment [4], 6 nM.

For the compound `CN(C)C(=O)n1nnc(CCc2ccccc2)n1`, the IC50 was 600 nM in experiment [1], 480 nM in [2], more than 10000 nM in [3] and 3.5 nM in experiment [4]. For the same compound, the “inhibition (INH)” value in experiment [3] was 10.9%.

As to `C=CCOc1ccc(CN(C/C=C/c2ccccc2)CCCC)cc1`, in experiment [9], the 50% inhibitory concentration (IC50) turned out to be 90 nM.

For the compound `CN(C)C(=O)n1nnnc1CCCc1ccccc1`, the IC50 in experiment [1] is 10000 nM; in experiment [2], 10000 nM; in [3], more than 10000 nM; in [4], 2.7 nM. Moreover, the “inhibition (INH)” value in experiment [3] was 18%.
